Screening results from PubChem.
An excerpt weighted towards active compounds, which were near 3% of everything screened.
UBC13 inh – UBC13 polyubiquitin chain formation inhibitors, primary screen, biochemical, TR-FRET, uHTS. inhibition, % at 20 µM. actives 0.47% (n = 330,000); in the data active means inhibition above about 45%, passing the limit was not always enough
Target sequence (P61088 whole entry, looked up): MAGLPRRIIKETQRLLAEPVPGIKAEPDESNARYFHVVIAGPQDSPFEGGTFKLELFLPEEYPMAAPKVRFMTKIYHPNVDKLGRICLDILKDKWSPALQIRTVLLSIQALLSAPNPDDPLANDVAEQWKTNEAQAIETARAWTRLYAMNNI
SENP6 inh – SENP6 protease inhibitors, primary screen, biochemical, luminescence, uHTS | Sentrin-specific protease 6 (Homo sapiens), Q9GZR1 | Recombinant SENP6 catalytic domain, aminoluciferin luminescence | inhibition, % at 10 µM | actives 1.8% (n = 330,000);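 active means inhibition above about 50% at the single tested dose, limit read from the data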;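 further: plate controls were DMSO wells with enzyme for no effect and DMSO wells lacking enzyme for full effect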
SENP8 block-1 – human SENP8 protease inhibitors, primary screen, biochemical, fluorescence, Nedd8 protein substrate, uHTS; recombinant SENP8; Sentrin-specific protease 8 (Homo sapiens), Q96LD8; inhibition, % at 20 µM; AID 602440, 2012; actives 0.64% (n = 360,000); in the data active means inhibition mostly above about 40%, no sharp cut-off; inactive means mostly below about 27%
SENP8 block-2 – SENP8 protease inhibitors, primary screen, biochemical, luminescence. Sentrin-specific protease 8 (Homo sapiens), Q96LD8. purified SENP8, Z-RLRGG-aminoluciferin cleavage. inhibition, % at 10 µM. actives 1.2% (n = 330,000). AID 2540, 2010; in the data active means inhibition above about 50%
SENP7 block – SENP7 protease inhibitors, primary screen, biochemical, luminescence, uHTS | Sentrin-specific protease 7 (Homo sapiens), Q9BQF6 | recombinant SENP7, Z-RLRGG-aminoluciferin luminescence, 40 min | inhibition, % at 5 µM | actives 1.5% (n = 330,000) | AID 434973, 2010;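 active means inhibition above about 50% at the single test dose, limit read from the data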;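 further: plate controls were DMSO with enzyme for no effect and no enzyme buffer wells for full effect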
Target sequence (Q9BQF6 706-1050 limits assumed): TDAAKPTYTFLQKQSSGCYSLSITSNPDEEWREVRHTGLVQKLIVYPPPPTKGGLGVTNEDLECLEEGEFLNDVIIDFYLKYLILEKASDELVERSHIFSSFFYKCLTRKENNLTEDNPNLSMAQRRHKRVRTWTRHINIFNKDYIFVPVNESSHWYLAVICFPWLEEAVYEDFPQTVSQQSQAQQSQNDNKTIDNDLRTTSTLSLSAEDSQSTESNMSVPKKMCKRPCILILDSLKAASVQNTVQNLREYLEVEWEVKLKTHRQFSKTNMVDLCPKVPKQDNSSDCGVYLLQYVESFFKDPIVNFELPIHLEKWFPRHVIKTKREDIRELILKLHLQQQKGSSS
Apaf1 inhib – inhibitors of human Apaf-1 apoptosome, primary screen, biochemical, DEVD-Rh110 fluorescence, uHTS; Apoptotic protease-activating factor 1 (Homo sapiens), O14727; reconstituted apoptosome caspase-3 activity; inhibition, % at 20 µM; actives 0.71% (n = 330,000); AID 489030, 2010; active means inhibition of at least 40% at 20 µM;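 further: plate controls were DMSO wells for no effect and DEVD-CHO caspase inhibitor wells for full effect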
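Material: reconstituted apoptosome with Apaf-1, cytochrome c, caspase-9, procaspase-3, dATP; medium: pH 7.5 Hepes buffer with CHAPS, BSA, DTT; also added: cytochrome c and DEVD-Rh110 substrate; timing: 30 min plus 50 min, RT; signal: Rh110 fluorescence intensity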
SENP8 confirm – SENP8 protease inhibitors, retest, confirmation, biochemical, luminescence, single concentration; shares compounds with SENP7 block; Recombinant SENP8, Z-RLRGG-aminoluciferin luminescence, 60 min; inhibition, % at 12.5 µM; actives 40% (n = 6,200); AID 488912, 2010;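 active means mean inhibition across replicates above about 50%, limit read from the data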
SENP6 conf – SENP6 protease inhibitors, confirmation, biochemical, luminescence, single concentration; shares compounds with SENP7 block; recombinant SENP6, Z-RLRGG-aminoluciferin luminescence; inhibition, % at 12.5 µM; actives 58% (n = 6,200)
SENP7 conf – SENP7 protease inhibitors, retest, confirmation, biochemical, luminescence, single concentration. shares compounds with SENP7 block. recombinant SENP7, Z-RLRGG-aminoluciferin luminescence, 40 min. inhibition, % at 12.5 µM. actives 69% (n = 6,200). AID 488917, 2010
Casp3 select – caspase-3 protease inhibitors, confirmation, selectivity assay for SENP inhibitor project, biochemical, single concentration. shares compounds with SENP7 block. actives 60% (n = 6,200). inhibition, % at 12.5 µM. purified caspase-3, Z-DEVD-aminoluciferin luminescence, 60 min;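 active means mean inhibition above about 50%, limit read from the data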;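 further: plate controls were enzyme with DMSO for no effect and wells without caspase-3 for full effect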
SENP luc ctr – luminescence interference (SENP counter-screen). shares compounds with SENP7 block. Pre-incubated SENP8/Z-RLRGG-aminoluciferin, luciferase luminescence interference. inhibition, % at 12.5 µM. actives 39% (n = 6,200). AID 488919;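 active means mean inhibition above about 50% when retested at one dose, limit read from the data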;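 further: plate controls were DMSO wells with completed reaction for no effect and substrate without enzyme for full effect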
Numbers without * were called inactive; i = inactive; · = no result given.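 How the source made its calls, unless noted: active means mean inhibition above about 50% in the one-dose retest (limit read from the data); inactive means the rest.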

SMILES	UBC13 inh	SENP6 inh	SENP8 block-1	SENP8 block-2	SENP7 block	Apaf1 inhib	SENP8 confirm	SENP6 conf	SENP7 conf	Casp3 select	SENP luc ctr
Nc1nn(-c2ccccc2)c2ccc([N+](=O)[O-])cc12	-204	72*	29	54*	75*	7	75*	72*	91*	85*	73*
CCc1ccc(C(=O)COC(=O)c2cccnc2Cl)cc1	9	93*	-4	88*	94*	6	90*	90*	100*	93*	88*
CC(C)CC(N)c1csc(Nc2cnccn2)n1 (stereo not given)	·	·	-19	·	·	·	·	·	·	·	·
Cc1[nH]n(-c2ccccc2)c(=O)c1C(=O)c1ccc([N+](=O)[O-])cc1	-7	-9	21	-5	-8	15	·	·	·	·	·
COc1ccc(Cn2cc(CN3CCc4onc(-c5ccc(Br)cc5)c4C3=O)nn2)cc1	·	·	26	·	·	·	·	·	·	·	·
COc1ccc(OC)c(N=Cc2c(O)c3ccccc3oc2=O)c1	2	-21	-82	-25	-1	-4	·	·	·	·	·
N/C(=N\OC(=O)c1cccc(F)c1)c1ccccn1	-1	90*	8	81*	91*	0	91*	93*	101*	97*	90*
Cc1cccc(NC(=S)NNC(=O)c2csc(C(C)C)c2)c1	-12	77*	20	50	87*	7	9	11	12	8	18
O=C(c1cc(C2CCCCN2S(=O)(=O)Cc2ccccc2)on1)N1CCOCC1 (stereo not given)	·	·	11	·	·	·	·	·	·	·	·
Cc1[nH][nH]c(=O)c1C(c1ccc(Br)cc1)c1c(C)[nH][nH]c1=O	-16	20	26	0	1	12	·	·	·	·	·
O=C(NCCc1ccccc1)c1cc(S(=O)(=O)N2CCCCC2)c[nH]1	·	·	8	·	·	·	·	·	·	·	·
Cc1c([N+](=O)[O-])c(C(=O)Nc2ccc3c(c2)OCCO3)nn1C	0	75*	12	42	73*	-1	68*	66*	87*	89*	72*
COC(=O)c1sc(NC(=O)c2cc3c(s2)CCCC3)nc1C	14	23	-221	35	80*	-2	34	34	90*	52*	40
CC(=O)N(C)c1ccc(N=Nc2c(C)[nH]n(-c3ccccc3)c2=O)cc1	-34	9	30	-1	-3	22	·	·	·	·	·
Cc1ccc(O)c(NC(=O)c2ccc3c(c2)C(=O)N(Cc2cccnc2)C3=O)c1	5	47	8	39	86*	-4	0	14	32	18	-1
CC1(C(=O)NS(=O)(=O)c2cccc(OC(F)F)c2)CCN1C(=O)c1ccco1 (stereo not given)	·	·	14	·	·	·	·	·	·	·	·
COc1cccc2oc3ccc(C#Cc4ccccn4)cc3c(=O)c12	7	100*	i	94*	100*	22	73*	90*	100*	91*	75*
CCOC(=O)N1CCN(C(=O)C[C@@H]2C[C@@]3(C(=O)OC)CC(C)(C)CC=C3N(CCc3ccc(OC)c(OC)c3)C2=O)CC1	·	·	-1	·	·	·	·	·	·	·	·
Cc1nc2ccccc2n1C(c1cccnc1)c1nc2ccccc2[nH]1 (stereo not given)	·	·	-58	·	·	·	·	·	·	·	·
Oc1c(N=Nc2ccc(F)cc2)ccc2ccccc12	-92	82*	42*	86*	99*	5	38	45	21	78*	12
CC(=O)NC(C)(c1ccccc1)c1nc(-c2ccc(F)c(Cl)c2)cs1 (stereo not given)	·	·	7	·	·	·	·	·	·	·	·
C/C(=N/OC(=O)c1ccc(C(F)(F)F)cc1)c1oc(C)nc1C	-2	84*	20	72*	91*	4	78*	79*	97*	86*	57*
COc1cccc(OCc2nc3c4cnn(-c5ccccc5)c4ncn3n2)c1	10	-22	-96	6	73*	-10	-8	1	12	21	4
COc1ccc(-c2cc(-c3ccc(C)cc3)n[nH]2)c(O)c1	24	58*	7	33	37	19	49	42	72*	14	32
COc1ccc(C(=O)Nc2ccc3c(c2)OCCO3)cc1	-5	73*	22	70*	-15	-10	81*	81*	97*	91*	83*
SMILES	UBC13 inh	SENP6 inh	SENP8 block-1	SENP8 block-2	SENP7 block	Apaf1 inhib	SENP8 confirm	SENP6 conf	SENP7 conf	Casp3 select	SENP luc ctr
CCCCCCCCN1C(=O)[C@H](CC(=O)N2CCN(C(=O)OCC)CC2)C[C@@]2(C(=O)OCC)CCCC=C12	·	·	18	·	·	·	·	·	·	·	·
O=C(/C=C\Nc1cccc(F)c1)c1ccc2c(c1)OCO2	9	94*	-182	56*	96*	4	79*	87*	92*	84*	28
c1ccc(OCCSc2nnc3sc4ccccc4n23)cc1	-4	80*	14	68*	16	11	-5	68*	88*	78*	75*
O=C(NCc1ccccc1)C(=O)c1cn(CC(=O)N2CCOCC2)c2ccccc12	-10	-9	-45	-13	55*	0	-6	-2	4	5	-4
COc1cc(SC)ccc1C(=O)Nc1ccc2ncccc2c1	9	94*	-23	88*	88*	5	3	77*	95*	68*	38
Cc1ccc(S(=O)(=O)Nc2ccccc2N2CCCCC2)cc1	14	-7	7	2	9	12	·	·	·	·	·
N#CCCN(C(=S)NC(=O)c1cccs1)c1ccccc1F	3	2	3	-8	8	2	·	·	·	·	·
COc1cccc(C(NC(C)=O)c2nc(-c3csc4ccccc34)cs2)c1 (stereo not given)	·	·	15	·	·	·	·	·	·	·	·
